The results in this text go back to ChEMBL document CHEMBL4184143 (J Med Chem, 2017).

Each structure is given as a SMILES string. The source made the active and inactive calls. The rule behind the calls is not given here. A value given as a limit tells only on which side of the number the result lay.

A short description of data set [1]: Oral bioavailability in SCID mouse at 25 mg/kg by LC/MS method. In kind it is ADME, organism-based. The conditions noted are these: in vivo.
For another data set, the system named is MDA-MB-231. The experiment in a line: Antitumor activity against human MDA-MB-231 cells xenografted in SCID mouse assessed as tumor growth inhibition at 40 mg/kg, po qd measured 2 to 3 times weekly during treatment and weekly post dose. In kind it is functional, organism-based. In short, it runs like this:
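At ~100 mm3, mice were randomized to treatment or vehicle control. Tumors were measured by electronic calipers. Animals were checked daily for signs of toxicity and weighed 2–3 times weekly on treatment, then at least weekly afterwards.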

The target in data set [2] is Bromodomain-containing protein 2 (Homo sapiens, UniProt P25440). The experiment in a line: Binding affinity to human partial length BRD2 bromodomain 1 long isoform (72 to 205 residues) expressed in bacterial expression system by BROMOscan assay.
Data set [3] can be described thus: Clearance in Sprague-Dawley rat at 5 mg/kg, iv by LC/MS method. In kind it is ADME, organism-based. The conditions noted are these: in vivo.
In data set [4] the target is Bromodomain-containing protein 4 (Homo sapiens, UniProt O60885). As to the kind of experiment: Binding affinity to human partial length BRD4 bromodomain 2 long isoform (K333 to E460 residues) expressed in bacterial expression system by BROMOscan assay.
The target in data set [5] is T1, Protein polybromo-1 (Homo sapiens, UniProt Q86U86). The experiment in a line: Binding affinity to human partial length PBRM1 bromodomain 5 (S645 to D766 residues) expressed in bacterial expression system by BROMOscan assay.
In data set [6] the target is Bromodomain-containing protein 8 (Homo sapiens, UniProt Q9H0E9). The experiment in a line: Binding affinity to human partial length BRD8 bromodomain 1 (S700 to F854 residues) expressed in mammalian expression system by BROMOscan assay.
For data set [7], the target named is T1, Protein polybromo-1. As to the kind of experiment: Binding affinity to human partial length PBRM1 bromodomain 2 (S178 to E291 residues) expressed in bacterial expression system by BROMOscan assay.
The next data set deals with HCC1143. As to the kind of experiment: Cytotoxicity against human HCC1143 cells assessed as cell growth inhibition after 4 days by WST-8 assay. In kind it is functional, cell-based. The conditions noted are these: HCC1143, 96 h. In short, it runs like this:
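Breast cancer cells were seeded at 3,000 cells/well, treated with serially diluted compound in medium and cultured for 4 days. Growth was read by WST-8 (10% v/v final, 1–3 h) at 450 nm. Readings were normalized to DMSO-treated cells, and IC50 was obtained by nonlinear regression.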
In general terms: Tetrazolium assays rely on reduction of a dye to a coloured formazan, in cell work by metabolically active cells.

T1 sequence (Q86U86 whole entry, the tested form may be a part): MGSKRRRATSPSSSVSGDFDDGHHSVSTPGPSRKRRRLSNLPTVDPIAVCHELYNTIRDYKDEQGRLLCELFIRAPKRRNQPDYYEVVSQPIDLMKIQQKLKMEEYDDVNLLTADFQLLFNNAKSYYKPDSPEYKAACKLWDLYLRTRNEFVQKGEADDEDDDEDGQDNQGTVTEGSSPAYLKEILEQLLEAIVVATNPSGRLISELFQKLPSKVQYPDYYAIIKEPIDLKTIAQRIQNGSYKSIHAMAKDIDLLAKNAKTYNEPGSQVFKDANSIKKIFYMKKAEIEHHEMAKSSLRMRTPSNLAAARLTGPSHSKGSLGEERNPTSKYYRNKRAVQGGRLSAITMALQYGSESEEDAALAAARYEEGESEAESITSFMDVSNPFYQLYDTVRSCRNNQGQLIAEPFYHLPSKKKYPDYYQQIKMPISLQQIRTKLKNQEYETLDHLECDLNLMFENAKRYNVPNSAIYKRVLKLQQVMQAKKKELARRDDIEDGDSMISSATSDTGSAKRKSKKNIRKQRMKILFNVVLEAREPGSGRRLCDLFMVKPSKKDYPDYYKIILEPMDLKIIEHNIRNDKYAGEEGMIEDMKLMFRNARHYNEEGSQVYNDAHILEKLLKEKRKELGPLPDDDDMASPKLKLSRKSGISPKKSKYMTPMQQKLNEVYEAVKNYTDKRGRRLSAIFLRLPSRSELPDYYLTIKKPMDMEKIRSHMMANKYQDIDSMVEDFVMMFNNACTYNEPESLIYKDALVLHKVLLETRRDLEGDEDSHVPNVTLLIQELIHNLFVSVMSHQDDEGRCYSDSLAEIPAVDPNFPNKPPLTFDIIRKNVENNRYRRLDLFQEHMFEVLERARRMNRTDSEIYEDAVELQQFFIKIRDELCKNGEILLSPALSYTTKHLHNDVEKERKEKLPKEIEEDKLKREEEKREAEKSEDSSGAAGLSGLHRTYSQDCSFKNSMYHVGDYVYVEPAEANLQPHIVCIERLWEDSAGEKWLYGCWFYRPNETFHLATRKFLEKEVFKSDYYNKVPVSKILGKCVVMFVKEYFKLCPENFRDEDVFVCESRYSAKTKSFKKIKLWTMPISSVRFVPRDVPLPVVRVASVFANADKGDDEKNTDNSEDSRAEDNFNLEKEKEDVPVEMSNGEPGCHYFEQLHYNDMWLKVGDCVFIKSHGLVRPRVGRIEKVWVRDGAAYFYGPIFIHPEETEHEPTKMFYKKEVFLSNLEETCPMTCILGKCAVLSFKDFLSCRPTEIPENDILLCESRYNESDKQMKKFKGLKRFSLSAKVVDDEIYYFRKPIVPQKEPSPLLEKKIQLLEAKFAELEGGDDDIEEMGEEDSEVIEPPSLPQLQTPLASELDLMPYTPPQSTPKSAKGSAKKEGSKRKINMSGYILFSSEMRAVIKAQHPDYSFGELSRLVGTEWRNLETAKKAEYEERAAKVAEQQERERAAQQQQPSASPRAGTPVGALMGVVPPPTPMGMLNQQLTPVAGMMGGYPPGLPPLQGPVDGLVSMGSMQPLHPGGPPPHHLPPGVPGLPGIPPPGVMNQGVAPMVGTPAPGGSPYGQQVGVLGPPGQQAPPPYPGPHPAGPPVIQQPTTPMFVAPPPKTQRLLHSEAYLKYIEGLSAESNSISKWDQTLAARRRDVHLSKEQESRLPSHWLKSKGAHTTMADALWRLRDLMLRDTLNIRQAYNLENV
Bromodomain-containing protein 8, sequence (Q9H0E9 whole entry, the tested form may be a part): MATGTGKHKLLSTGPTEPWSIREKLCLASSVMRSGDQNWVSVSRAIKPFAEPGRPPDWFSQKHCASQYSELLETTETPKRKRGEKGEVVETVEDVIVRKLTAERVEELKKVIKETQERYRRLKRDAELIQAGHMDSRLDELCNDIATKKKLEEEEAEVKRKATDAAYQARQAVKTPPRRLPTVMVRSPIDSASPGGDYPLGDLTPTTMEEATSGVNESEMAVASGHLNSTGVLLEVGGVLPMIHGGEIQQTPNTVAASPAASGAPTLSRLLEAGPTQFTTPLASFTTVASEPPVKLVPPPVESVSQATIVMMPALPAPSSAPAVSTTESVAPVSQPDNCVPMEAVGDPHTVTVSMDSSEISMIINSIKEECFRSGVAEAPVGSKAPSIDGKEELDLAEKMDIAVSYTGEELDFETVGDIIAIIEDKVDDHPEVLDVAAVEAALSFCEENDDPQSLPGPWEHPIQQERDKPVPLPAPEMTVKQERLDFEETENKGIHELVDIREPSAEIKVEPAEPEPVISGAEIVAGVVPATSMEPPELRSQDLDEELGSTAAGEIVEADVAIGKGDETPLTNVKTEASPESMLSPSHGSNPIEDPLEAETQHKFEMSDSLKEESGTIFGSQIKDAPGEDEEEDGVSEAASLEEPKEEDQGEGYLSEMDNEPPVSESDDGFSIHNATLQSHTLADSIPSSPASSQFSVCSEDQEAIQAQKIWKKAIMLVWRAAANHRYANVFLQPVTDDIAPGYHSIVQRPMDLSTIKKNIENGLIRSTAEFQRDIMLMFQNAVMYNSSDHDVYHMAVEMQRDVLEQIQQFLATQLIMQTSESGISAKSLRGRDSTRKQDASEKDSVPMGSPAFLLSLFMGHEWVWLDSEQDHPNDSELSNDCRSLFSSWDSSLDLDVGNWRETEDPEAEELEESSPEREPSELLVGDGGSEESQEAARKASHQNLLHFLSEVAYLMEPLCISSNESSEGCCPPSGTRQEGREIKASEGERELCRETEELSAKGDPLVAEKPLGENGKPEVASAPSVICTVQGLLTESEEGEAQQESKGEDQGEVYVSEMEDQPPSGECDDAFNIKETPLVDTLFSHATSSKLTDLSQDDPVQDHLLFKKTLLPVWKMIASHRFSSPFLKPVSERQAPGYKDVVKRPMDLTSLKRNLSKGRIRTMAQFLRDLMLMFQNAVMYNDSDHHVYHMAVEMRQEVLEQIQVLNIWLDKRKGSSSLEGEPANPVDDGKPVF
Bromodomain-containing protein 2, sequence (P25440 whole entry, the tested form may be a part, canonical isoform): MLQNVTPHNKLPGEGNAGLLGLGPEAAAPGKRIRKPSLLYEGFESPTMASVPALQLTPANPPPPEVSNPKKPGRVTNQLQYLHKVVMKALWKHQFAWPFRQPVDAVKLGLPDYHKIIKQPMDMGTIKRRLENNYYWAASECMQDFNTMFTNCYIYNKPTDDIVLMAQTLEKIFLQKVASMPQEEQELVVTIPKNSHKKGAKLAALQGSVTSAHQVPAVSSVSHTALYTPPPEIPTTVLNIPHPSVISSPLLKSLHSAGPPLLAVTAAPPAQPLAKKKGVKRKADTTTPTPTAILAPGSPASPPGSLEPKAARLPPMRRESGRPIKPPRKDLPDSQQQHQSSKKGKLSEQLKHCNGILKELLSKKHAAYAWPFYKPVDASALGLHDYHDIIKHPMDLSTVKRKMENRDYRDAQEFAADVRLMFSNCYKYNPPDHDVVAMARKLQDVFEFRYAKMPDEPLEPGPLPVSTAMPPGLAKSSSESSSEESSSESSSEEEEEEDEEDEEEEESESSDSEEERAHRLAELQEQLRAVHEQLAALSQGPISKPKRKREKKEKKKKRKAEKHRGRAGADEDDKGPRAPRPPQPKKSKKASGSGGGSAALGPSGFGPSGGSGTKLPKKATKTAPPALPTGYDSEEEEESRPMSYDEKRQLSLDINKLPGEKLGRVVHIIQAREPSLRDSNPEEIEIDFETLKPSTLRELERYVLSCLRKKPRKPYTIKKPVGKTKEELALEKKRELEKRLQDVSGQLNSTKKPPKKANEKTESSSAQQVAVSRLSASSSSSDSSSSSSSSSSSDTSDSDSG

Molecule `COc1cc2c(cc1-c1c(C)noc1C)[nH]c1nc(C)nc(-c3ccnc4ccccc34)c12` returned a bioavailability in data set [1] of 50%. Also, the TGI entry in the data set on MDA-MB-231 was “Active”. The Kd in [2] was 4.5 nM; in [4] it was 2 nM; on Protein polybromo-1 [5] it was over 4000 nM; in data set [6] it was over 4000 nM; at Protein polybromo-1 [7] it was over 4000 nM. Also, in [3], the clearance was 13.2 mL/min/kg. In addition, in the data set with HCC1143, the IC50 was over 2000 nM.

In general, bioavailability refers to dose-corrected exposure relative to a reference, in per cent. Read a low bioavailability as little systemic uptake. The term Kd denotes the constant that tells how readily two partners part at equilibrium. As usually defined, the clearance is the volume of plasma or blood freed of the substance per unit of time. For orientation: IC50 means the midpoint of a concentration-inhibition curve.
